Numbering of substitutions follows the chain as printed. Marks after values point to notes of the source that are not given here. Each block holds one compound with its values, some of them ahead of it. Starred links: 1 amine or outer side, 2 acyl side, 3 side chain; linkers in the order of their positions; H or OH if unused. Non-standard residues stand in square brackets, D forms with d. Residues, ends and D or L forms follow the SMILES beside them. *: point of attachment. X2 = CN(C)c1ccc2c(-c3ccc(C(=O)*)cc3C(=O)[O-])c3ccc(=[N+](C)C)cc-3oc2c1; Isoquinoline5sulfonyl = O=S(=O)(c1cccc2cnccc12)*; X1 = O=C(CCCCCNCCN[*:1])[*:2]
What was measured:
[1] = target: T1, PKGIα (Bos taurus, UniProt P00516); assay: FI displacement assay; type: binding, bovine
T1 sequence (P00516 1-671): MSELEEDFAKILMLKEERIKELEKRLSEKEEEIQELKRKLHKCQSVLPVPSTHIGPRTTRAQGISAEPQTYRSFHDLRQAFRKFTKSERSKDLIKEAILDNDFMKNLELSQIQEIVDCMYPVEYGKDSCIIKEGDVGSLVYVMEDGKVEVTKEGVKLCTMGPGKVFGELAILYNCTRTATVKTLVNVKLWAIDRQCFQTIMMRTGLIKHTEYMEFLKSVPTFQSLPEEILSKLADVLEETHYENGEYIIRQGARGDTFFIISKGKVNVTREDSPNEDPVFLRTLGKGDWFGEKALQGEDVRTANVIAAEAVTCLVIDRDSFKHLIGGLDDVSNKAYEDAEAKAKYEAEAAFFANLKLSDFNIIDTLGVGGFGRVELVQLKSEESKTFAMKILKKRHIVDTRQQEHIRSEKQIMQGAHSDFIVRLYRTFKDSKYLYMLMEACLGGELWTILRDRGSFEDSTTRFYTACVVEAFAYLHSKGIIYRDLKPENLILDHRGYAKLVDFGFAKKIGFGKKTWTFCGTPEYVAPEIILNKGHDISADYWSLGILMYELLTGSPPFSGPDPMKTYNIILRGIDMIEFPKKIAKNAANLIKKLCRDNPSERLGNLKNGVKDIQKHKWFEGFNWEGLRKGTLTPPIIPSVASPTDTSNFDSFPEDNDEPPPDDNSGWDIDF

[2] = system: vascular smooth muscle cells in intact cerebral arteries; assay: Fluorescence imaging of vascular smooth muscle cells in intact arteries; type: cell-based, rat
In short: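 Isolated intact rat cerebral arteries incubated at room temperature in Hepes buffer with the TAMRA-labelled test compound (100 nM, 1 μM or 10 μM) for 20, 40 or 60 min, then washed 3 times. Imaged by confocal scanning laser microscopy at 20× and 40×, with TAMRA excited at 568 nm (krypton–argon laser). Fluorescein-labelled reference peptide (2 μM) with TOTO-3 nuclear stain (488/647 nm excitation) used as reference.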

[3] = target: T2, PKGIα (Homo sapiens, UniProt Q13976); assay: FA direct binding assay; details: addition of cGMP in the absence of Mg2+
T2 sequence (Q13976 1-671): T1 sequence (P00516 1-671) with K265T, N275S

[4] = target: T1, PKGIα; assay: Radioactive inhibition assay; type: biochemical, bovine
[5] = target: PKAc (Homo sapiens, UniProt P17612); details: 100 μM ATP and 30 μM TAMRA-Kemptide substrate; logarithm of IC50; cited from earlier work
[6] = target: PKGIα; details: reported in the literature; cited from earlier work
[7] = target: T2, PKGIα; assay: FA displacement assay; type: binding; details: for log IC50, PKGIα, FA (displacement): displacement of ARC-1059 (2 nM) from PKGIα (4 nM), cGMP 1 μM, logarithm of IC50

IC50 [1]: 251 µM
Compound: CSCC[C@H](NC(=O)[C@H](C)NC(=O)[C@H](CC(C)C)NC(=O)[C@H](C)NC(=O)[C@H](CCCCN)NC(=O)[C@H](CCCCN)NC(=O)[C@H](CCCNC(=N)N)NC(=O)[C@H](CCCCN)NC(=O)[C@H](C)NC(=O)[C@H](CCC(N)=O)NC(=O)[C@@H](N)[C@@H](C)O)C(=O)N[C@@H](C)C(N)=O [WW21]

Compound: CN(C)c1ccc2c(-c3ccc(C(=O)NCCCC[C@@H](NC(=O)[C@@H](CCCNC(=N)N)NC(=O)[C@@H](CCCNC(=N)N)NC(=O)[C@@H](CCCNC(=N)N)NC(=O)[C@@H](CCCNC(=N)N)NC(=O)[C@@H](CCCNC(=N)N)NC(=O)[C@@H](CCCNC(=N)N)NC(=O)CCCCCNCCNS(=O)(=O)c4cccc5cnccc45)C(N)=O)cc3C(=O)[O-])c3ccc(=[N+](C)C)cc-3oc2c1 [ARC-1059, H9-Hex-(D-Arg)6-[D-Lys(TAMRA)]-NH2] (Isoquinoline5sulfonyl-[X1][dR][dR][dR][dR][dR][dR][dK](X2)-NH2)
internalization in smooth muscle tissue, concentration dependence ([2]; 100 nM, 1 μM or 10 μM): not well observable at concentrations lower than 1 μM
incubation time after which internalization into tissue cells was observable ([2]; 10 μM, nucleus not yet stained): 20 min
internalization into vascular smooth muscle cells ([2]; intact pial arteries from rat brain, incubation 20, 40 or 60 min at room temperature): internalized into vascular smooth muscle cells
increase of affinity towards PKGIα by addition of cGMP [3]: 8 fold

log IC50, PKGIα, Inhibition ([4]; 100 μM ATP and 11 μM TQAKRKKSLAMA substrate, presence of cGMP, logarithm of IC50): −6.85 (0.02)
IC50 ([4]; read-out: inhibition IC50, 100 μM ATP, 11 μM substrate peptide, presence of cGMP): 0.141 µM
Compound: NCCNS(=O)(=O)c1cccc2cnccc12 [H9]
log IC50, PKAc, Inhibition [5]: −5.43 ^b [36]
Ki [6]: 0.87 µM

Compound: Nc1ncnc2c1ncn2[C@@H]1O[C@H](COP(=O)(O)OP(=O)(O)OP(=O)(O)O)[C@@H](O)[C@H]1O [ATP]
Km ([4]; PKGIα-catalysed phosphorylation): 20 µM
log IC50, PKGIα, FA (displacement) [7]: −2.02 (0.33)

IC50 [7]: 3.02 µM
IC50 [1]: 1.1 µM
Compound: O=S(=O)(NCCNCC=Cc1ccc(Br)cc1)c1cccc2cnccc12 [H89, N-[2-(p-bromocinnamylamino)ethyl]-5-isoquinoline-sulfonamide]
Ki [6]: 0.48 µM

Compound: COC(=O)[C@@]1(OC)C[C@H]2O[C@]1(C)n1c3ccccc3c3c4c(c5c6ccccc6n2c5c31)C(=O)N(C)C4 [KT-5823]
displacement of ARC-1059 from its complex with PKGIα ([7]; assay format not stated): failed to displace ARC-1059

Compound: Nc1ncnc2c1ncn2[C@@H]1O[C@H](COP(=O)(O)OP(=O)([O-])OP(=O)([O-])O)[C@@H](O)[C@H]1O.[Mg+2] [MgATP]
log IC50, PKGIα, FA (displacement) [7]: −2.35 (0.08)

From PMC3071016 (Biochimica et biophysica acta, 2010)
